# Screens as filed in PubChem.
# Hits are enriched below; roughly 4.1% of the tested compounds scored in any of these assays.
# MrgX1 antag: blocks BAM8-22 activation of human MrgX1 receptor; actives 1.3% (n = 310,000); B-score at 10 µM; Q96LB2; MRGX1-HEK293 calcium flux, Fluo-4, BAM8-22 antagonism; active compounds read low;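 active means calcium-response B-score plate-corrected more than 3 library SD below zero, starting fluorescence within 5 deviations, no agonist response on first addition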;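 further: peak minus trough fluorescence over baseline after final BAM8-22 challenge near maximal dose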
# Target sequence (Q96LB2 whole entry, looked up): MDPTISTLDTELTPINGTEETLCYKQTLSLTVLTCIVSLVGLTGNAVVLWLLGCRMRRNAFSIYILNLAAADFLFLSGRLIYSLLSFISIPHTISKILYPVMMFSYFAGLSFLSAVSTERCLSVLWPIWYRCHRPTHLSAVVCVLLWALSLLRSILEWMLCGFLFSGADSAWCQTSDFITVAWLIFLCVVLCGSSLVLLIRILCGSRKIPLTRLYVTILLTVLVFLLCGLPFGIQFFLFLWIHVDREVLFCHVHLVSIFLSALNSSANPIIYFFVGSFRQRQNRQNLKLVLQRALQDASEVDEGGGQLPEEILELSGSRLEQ
# Kir21 block: Kir2.1 (mouse) channel inhibition. B-score at 10 µM. actives 0.85% (n = 310,000). HEK293-Kir2.1, FluxOR thallium flux fluorescence; active compounds read low;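 active means fluorescence ratio B-score at or below minus 3 SD of library scores, with starting-brightness B-score within 2 SD, cut at about -4.2 in these data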;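 further: channel flux triggered by added potassium and thallium sulfate stimulus; B-score of peak minus minimum fluorescence over baseline after thallium stimulus; more negative B-score means stronger Kir2.1 block with less thallium influx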
# RGS4 pot: RGS4 potentiation or activation; actives 0.92% (n = 310,000); HEK293 M3R/inducible RGS4, carbachol calcium flux Fluo4; active compounds read low; AID 463111; B-score at 10 µM;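 active means B-score of the integrated calcium signal more than 4 SD below the library mean, with starting fluorescence not abnormally high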;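 further: negative B-score means reduced calcium response which marks RGS4 activation or potentiation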
#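 Reagent: ECmax carbachol challenge; Test system: M3R-expressing HEK293 line, RGS4 induced by doxycycline; Schedule: overnight RGS4 induction, 30 min dye load 37 °C, 20 min compound RT; Detection: calcium dye Fluo4 fluorescence; Read-out: Agonist-evoked peak-minus-minimum fluorescence over baseline, integrated ratio, B score.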
# MrgX1 agonist: activates human MrgX1 receptor signaling. MrgX1-HEK293 cells, Fluo-4 calcium fluorescence, agonist mode; active compounds read high. B-score at 10 µM. actives 0.44% (n = 310,000). Q96LB2;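 active means calcium response B-score plate-corrected fluorescence ratio at least 3 library SD, with starting fluorescence B-score inside 5 SD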
#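 times = overnight plating, then 30 min 37 °C plus 30 min room-temperature dye loading | assay system = stable human MrgX1 HEK293 cell line | input = fifteen thousand cells per well | signal = kinetic calcium dye fluorescence, Fluo-4 NW | dosing = compound delivered in addition one of three | read-out = B-scored fluorescence response ratio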
# MrgX1 PAM: allosterically activates human MrgX1 receptor signaling | Q96LB2 | actives 0.63% (n = 310,000) | MrgX1-HEK293, Fluo-4 calcium flux, FDSS; active compounds read high | B-score at 10 µM;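 active means plate-corrected calcium response at least 3 library SD above typical, normal starting fluorescence, not activating the receptor alone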;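 further: compound read alongside a low EC10 to EC30 dose of BAM8-22 agonist; peak minus trough fluorescence over baseline measured at the second addition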
# RGS4 inh: inhibitors of human RGS4. HEK293 M3R/RGS4 inducible, Fluo-4 calcium flux; active compounds read high; triggered by carbachol at its EC20. B-score at 10 µM. actives 0.45% (n = 310,000);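 active means B-score, a plate-corrected calcium signal, over three deviations above library mean, with baseline fluorescence within five deviations of library mean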;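 further: RGS4 expression induced by doxycycline in cells with stable M3 receptor; B-score is computed from the integrated fluorescence ratio over baseline after carbachol; higher B-score means a larger calcium signal and so more RGS4 inhibition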
# Target sequence (P49798 whole entry, looked up): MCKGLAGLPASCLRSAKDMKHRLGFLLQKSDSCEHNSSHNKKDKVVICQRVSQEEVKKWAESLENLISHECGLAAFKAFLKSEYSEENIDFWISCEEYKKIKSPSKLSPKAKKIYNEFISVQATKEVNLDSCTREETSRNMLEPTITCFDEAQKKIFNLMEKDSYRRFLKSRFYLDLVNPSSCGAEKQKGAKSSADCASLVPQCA
# An asterisk follows results filed as active; i = inactive; . = no result shown.
SMILES,MrgX1 antag,Kir21 block,RGS4 pot,MrgX1 agonist,MrgX1 PAM,RGS4 inh
COc1ccc2c(c1)sc(N)[n+]2Cc1cc(C)cc2cccnc12,i,-4.5*,i,i,i,i
CCCN(CC(=O)Nc1ccccc1C)C(=O)c1ccc2ccccc2n1,i,0.16,i,i,i,i
[O-][n+]1cccc2c(Br)cc(Br)c(O)c21,-4.7*,-2,i,i,i,i
COc1ccc(/C=C2/SC(=O)N(CCC(=O)Nc3ccc(C)cc3)C2=O)cc1OC,i,-0.4,i,i,i,i
CC[N+](CC)(CC)CCC(O)(c1ccccc1)C1CCCCC1 (centres undefined),i,.,.,i,i,.
O=C1NC(=Nc2ccccc2Cl)S/C1=C\c1cc([N+](=O)[O-])ccc1O,i,-8.5,i,i,i,i
CC(=Nc1ccccc1O)c1sc2ccccc2c1O,i,-0.66,i,i,i,i
O=C(COc1ccc(Cl)cc1)NCCSCc1ccccc1Cl,i,0.6,i,i,i,i
CC(NCc1ccc(-c2ccccc2)cc1)C(O)c1ccccc1 (centres undefined),i,-14*,i,i,i,i
CN(Cc1ccccc1)c1ccc2nnc(-c3ccccc3)n2n1,i,-5.2*,i,i,i,i
O=S(=O)(N1CCOCC1)n1c(Cc2ccccc2)nc2ccccc21,i,-4.3*,i,i,i,i
CCCCc1ccc(C2C(C#N)=C(N)SC(N)=C2C#N)s1,-9.6*,.,.,i,i,.
COc1ccc(/C=C2\Oc3cc(OCC(=O)N4CC(O)C[C@H]4C(=O)O)ccc3C2=O)c(OC)c1OC (some centres undefined),i,1.1,i,i,i,i
CCCCOc1ccc(CSC2=NCCN2)cc1[N+](=O)[O-],i,-4.6,i,28*,i,i
CC(=O)N1CCN(C(=O)COc2ccc(Br)cc2)CC1,i,4,i,i,i,i
COC(=O)c1cc2c(-c3ccccc3)c(C)c3ccccn3c-2c1C(=O)OC,i,1.2,i,i,i,i
CC1CN(C(=O)c2c([N+](=O)[O-])cnn2C)CC(C)O1 (centres undefined),i,0.11,i,i,i,i
COCCn1c(=NC(=O)/C=C/c2ccccc2)sc2cc(NC(C)=O)ccc21,-4.9*,-0.03,i,i,i,i
Cc1ccc(-c2ccnc3cc(C)nn23)cc1,i,-1.4,i,i,i,i
C=CCNCCOCCOc1ccc(Cl)cc1C(C)(C)C,i,-11*,i,i,i,i
C=CC[n+]1c(-c2ccc(Cl)cc2Cl)csc1Nc1ccc(NC(C)=O)cc1,i,-2,-7*,i,i,i
CCOC(=O)c1c(NC(=O)CSc2c[nH]c3ccccc23)sc2c1CCC2,i,-1.6,-7.1*,i,i,i
CC(=O)c1sc(NC(=O)Cc2c(F)cccc2Cl)nc1C,i,-0.03,i,i,i,i
COc1cc(C)c(C)cc1S(=O)(=O)n1c(C)nc2ccccc21,i,-5.1*,i,i,i,i
COCCN(CCOC)C(=O)c1cc2sc3ccccc3c2s1,i,0.02,i,i,i,i
SMILES,MrgX1 antag,Kir21 block,RGS4 pot,MrgX1 agonist,MrgX1 PAM,RGS4 inh
Cc1ccc(C)c(NC(=O)C2CC3c4ccccc4C2c2ccccc23)c1 (centres undefined),-5.5*,-0.11,i,i,i,i
C#CCOCCOCCOCCNc1nc(N2CCN(C(=O)CCCCCCCCCCNC(=O)Cn3cc(CCCCCN)nn3)CC2)nc(N2CCN(C(=O)CCCCCCCCCCNC(=O)[C@H]([C@@H](C)CC)n3cc(CCCCN=C(N)N)nn3)CC2)n1,i,.,.,116*,i,.
O=C1/C(=C\c2ccco2)SC(=S)N1C1CCS(=O)(=O)C1 (centres undefined),i,-2.4,i,i,i,i
COc1cccc(NC(=O)CSc2c3c(nc4ccccc24)CCCC3)c1,i,-5.8*,i,i,i,i
O=C(NCc1cccc(Cl)c1)c1cccc(OC2CCN(C(=O)C3CC3)CC2)c1,-5.6*,0.1,i,i,i,i
COc1ccc(S(=O)(=O)Oc2cc(C(=S)N3CCOCC3)ccc2OC)cc1,.,-2,i,.,.,i
Cc1ccc2[nH]c(=O)c(CN(Cc3ccccc3)C(=S)NCCCN(C)C)cc2c1,i,-4.7*,i,i,i,i
CCN(CC#CCC(O)(c1ccccc1)C1CCCC1)C(C)C (centres undefined),i,-0.36,-7.4*,i,i,i
Cc1cccc(OCC(=O)NC2CCCC2)c1,i,0.22,i,i,i,i
N=c1n(Cc2ccccc2Cl)c2ccccc2n1CC(O)c1ccco1 (centres undefined),i,-5.2*,i,i,i,i
Clc1cccc(CSc2nccn2-c2ccccc2)c1,i,-7.8*,i,i,i,i
O=c1c2ccccc2nc(COc2ccccc2)n1/N=C/c1ccc(O)c(O)c1,i,-0.82,-7.7*,i,i,i
CN(CCCC1CCCC1)C(=O)c1cc(COc2ccc(F)cc2F)on1,i,-1.6,i,i,i,i
Cc1oc(-c2ccccc2Cl)nc1CN1CCCCC1c1cccnc1 (centres undefined),i,1,i,41*,i,i
COc1ccc(S(=O)(=O)N2CCN(S(=O)(=O)c3ccc4c(c3)OCCO4)CC2)cc1,i,-1.3,i,i,i,i
CCCOc1cccc(-c2cc(C(=O)N/N=C/c3cccnc3)c3ccccc3n2)c1,i,0.09,-8.1*,i,i,i
COc1ccc2oc(C(=O)OCC(=O)N(C)c3c(N)n(Cc4ccccc4)c(=O)[nH]c3=O)c(C)c2c1,i,-0.14,i,i,i,i
CCOc1ccc(C(=O)Nc2cc(-c3nc4ccccc4[nH]3)ccc2Cl)cc1[N+](=O)[O-],i,-0.24,i,i,i,i
Nc1nc(-c2ccccc2)cs1,i,0.33,i,i,i,i
COc1ccc(Nc2ncccc2C(=O)O)cc1,i,0,i,i,i,i
